What was measured:
[1] = molecular target: T1, Sodium-dependent dopamine transporter (Homo sapiens, UniProt Q01959); test: Inhibition of [3H]-DA uptake in human dopamine transporter expressed in CHO cells at 10 uM by scintillation counting
[2] = molecular target: T2, Sodium-dependent serotonin transporter (Homo sapiens, UniProt P31645); test: Inhibition of [3H]-serotonin uptake in human SERT expressed in HEK293 cells at 10 uM by scintillation counting; assay type: cell-based
Target sequence in this assay (P31645 whole entry, looked up): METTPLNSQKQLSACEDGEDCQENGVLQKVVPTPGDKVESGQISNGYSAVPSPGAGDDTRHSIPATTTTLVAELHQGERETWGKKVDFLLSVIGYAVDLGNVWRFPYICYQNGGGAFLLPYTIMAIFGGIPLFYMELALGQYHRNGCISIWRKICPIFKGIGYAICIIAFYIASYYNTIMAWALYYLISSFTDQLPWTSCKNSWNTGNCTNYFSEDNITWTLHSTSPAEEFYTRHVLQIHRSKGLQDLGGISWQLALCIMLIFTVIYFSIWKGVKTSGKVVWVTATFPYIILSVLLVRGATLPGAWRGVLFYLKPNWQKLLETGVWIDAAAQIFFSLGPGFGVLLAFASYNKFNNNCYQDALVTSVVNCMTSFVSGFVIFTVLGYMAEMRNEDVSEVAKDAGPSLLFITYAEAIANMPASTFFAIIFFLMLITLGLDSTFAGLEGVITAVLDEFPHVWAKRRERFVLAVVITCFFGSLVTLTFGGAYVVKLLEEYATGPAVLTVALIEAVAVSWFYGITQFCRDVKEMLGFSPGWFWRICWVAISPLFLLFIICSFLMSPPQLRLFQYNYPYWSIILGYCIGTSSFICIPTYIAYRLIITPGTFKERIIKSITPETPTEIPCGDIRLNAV

[3] = molecular target: T3, Sodium-dependent noradrenaline transporter (Homo sapiens, UniProt P23975); test: Inhibition of [3H]-NE uptake in human norepinephrine transporter expressed in HEK293 cells at 10 uM by scintillation counting; assay type: cell-based
[4] = molecular target: T3, Sodium-dependent noradrenaline transporter; test: Inhibition of [3H]-NE uptake in human norepinephrine transporter expressed in HEK293 cells by scintillation counting; assay type: cell-based
[5] = molecular target: T2, Sodium-dependent serotonin transporter; test: Inhibition of [3H]-serotonin uptake in human SERT expressed in HEK293 cells by scintillation counting; assay type: cell-based
Target sequence in this assay (P31645 whole entry): as the sequence (P31645 whole entry, looked up) above

[6] = molecular target: T1, Sodium-dependent dopamine transporter; test: Inhibition of [3H]-DA uptake in human dopamine transporter expressed in HEK293 cells by scintillation counting; assay type: cell-based
Rattus norvegicus [7] = test: Antidepressant activity in rat assessed as reduction in immobility time at 10 mg/kg, po by forced swimming test relative to control; assay type: functional
Outline: (§1)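 Male rats dosed orally at 5, 10 or 20 mg/kg alongside vehicle and venlafaxine 30 mg/kg PO groups. 1 h post-dose, each rat placed in a glass cylinder (40 cm × 18 cm) holding 15 cm of 25 ± 1 °C water. Immobility time recorded over a 6 min trial; significant main effects followed by post hoc Fisher's test.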

Rattus norvegicus [8] = test: Antidepressant activity in rat assessed as reduction in immobility time at 20 mg/kg, po by forced swimming test relative to control; assay type: functional
Outline: as §1

Rattus norvegicus [9] = test: Antidepressant activity in po dosed rat assessed as reduction in immobility time by forced swimming test; assay type: functional, organism-based
Outline: as §1

Rattus norvegicus [10] = test: Antidepressant activity in rat assessed as reduction in immobility time at 5 mg/kg, po by forced swimming test relative to control; assay type: functional
Outline: as §1

Rattus norvegicus [11] = test: Toxicity in rat assessed as effect on locomotion at 20 mg/kg, po after 60 mins by spontaneous locomotor test; assay type: organism-based; parameters: dose 20 mg/kg, route oral; conditions: in vivo, 1 h
Outline: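 Rats dosed orally at 20 mg/kg, with vehicle and venlafaxine 30 mg/kg PO as controls; 60 min later placed singly in novel 40×40×50 cm cages under dim light with sound attenuation; activity recorded automatically in 5 min bins over 30 min; mean ± SEM.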

Rattus norvegicus [12] = test: Antidepressant activity in rat assessed as reduction in immobility time at 30 mg/kg, po by forced swimming test relative to control; assay type: functional
Outline: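 Male rats were dosed PO with vehicle or compound. After 1 h each rat was placed in a clear glass cylinder (40 cm tall × 18 cm diameter) holding water at 25 ± 1 °C, 15 cm deep. Immobility time was recorded over a 6 min trial and compared with vehicle. Significant main effects were followed by Fisher's post hoc test.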

Rattus norvegicus [13] = test: Toxicity in rat assessed as effect on locomotion at 30 mg/kg, po after 60 mins by spontaneous locomotor test; assay type: organism-based; parameters: dose 30 mg/kg, route oral; conditions: in vivo, 1 h
Outline: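 Rats were dosed PO. 60 min later each was placed alone in an unfamiliar 40 cm × 40 cm × 50 cm plastic cage under dim light and sound attenuation. Spontaneous activity was monitored automatically at 5 min intervals for up to 30 min. Results are mean ± SEM versus vehicle.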

T3 sequence (P23975 whole entry): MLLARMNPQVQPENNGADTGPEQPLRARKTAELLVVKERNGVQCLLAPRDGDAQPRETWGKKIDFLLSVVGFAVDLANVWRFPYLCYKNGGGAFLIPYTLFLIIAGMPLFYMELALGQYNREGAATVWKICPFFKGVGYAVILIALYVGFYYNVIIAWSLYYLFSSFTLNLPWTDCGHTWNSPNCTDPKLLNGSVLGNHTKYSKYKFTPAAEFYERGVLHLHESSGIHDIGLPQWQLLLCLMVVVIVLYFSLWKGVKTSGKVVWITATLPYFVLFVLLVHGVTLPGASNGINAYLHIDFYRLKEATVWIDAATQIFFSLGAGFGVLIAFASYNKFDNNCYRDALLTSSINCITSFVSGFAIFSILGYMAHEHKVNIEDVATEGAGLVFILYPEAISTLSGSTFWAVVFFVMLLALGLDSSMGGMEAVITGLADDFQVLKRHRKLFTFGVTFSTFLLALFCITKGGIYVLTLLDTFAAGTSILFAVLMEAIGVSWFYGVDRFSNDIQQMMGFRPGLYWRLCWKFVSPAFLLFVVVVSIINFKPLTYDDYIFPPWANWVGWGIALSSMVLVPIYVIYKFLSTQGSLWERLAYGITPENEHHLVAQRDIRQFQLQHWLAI
T1 sequence (Q01959 whole entry): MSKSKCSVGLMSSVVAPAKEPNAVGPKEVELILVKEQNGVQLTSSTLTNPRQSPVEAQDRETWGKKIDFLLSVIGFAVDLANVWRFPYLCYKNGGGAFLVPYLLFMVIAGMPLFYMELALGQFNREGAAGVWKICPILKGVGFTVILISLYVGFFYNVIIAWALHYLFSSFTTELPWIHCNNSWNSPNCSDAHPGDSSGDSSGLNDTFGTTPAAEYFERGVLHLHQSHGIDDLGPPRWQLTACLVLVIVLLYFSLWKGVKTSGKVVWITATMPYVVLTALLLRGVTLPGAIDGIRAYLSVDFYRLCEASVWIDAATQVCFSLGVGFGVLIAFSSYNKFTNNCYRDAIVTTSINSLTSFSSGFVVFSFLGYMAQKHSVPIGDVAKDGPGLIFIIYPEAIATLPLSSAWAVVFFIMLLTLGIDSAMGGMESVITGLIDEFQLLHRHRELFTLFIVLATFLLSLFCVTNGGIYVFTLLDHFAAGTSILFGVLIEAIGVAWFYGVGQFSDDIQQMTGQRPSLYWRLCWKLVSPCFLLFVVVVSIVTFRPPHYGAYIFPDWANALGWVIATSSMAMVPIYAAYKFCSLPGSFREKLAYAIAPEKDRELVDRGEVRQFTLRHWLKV

CN(C)CCC(c1ccc(F)cc1)N1CCCCC1 (centres undefined)
inhibition [1]: 40.1% | inhibition [2]: 62.7% | inhibition [3]: 87.6%

CN(C)CCC(c1csc2ccccc12)N1CCOCC1 (centres undefined)
IC50 [4]: 2540 nM | IC50 [5]: 1190 nM | inhibition [1]: 56.8%

CN(C)CCC(c1ccc(Cl)c(Cl)c1)N1CCNCC1 (centres undefined)
IC50 [4]: 428 nM | IC50 [5]: 399 nM | inhibition [1]: 80.1%

C1=C(Cc2ccccc2)CCN(CCC(c2csc3ccccc23)N2CCOCC2)C1 (centres undefined)
inhibition [2]: 65.4% | inhibition [3]: 79.1% | IC50 [6]: 852 nM

COc1ccc2cc(C(CCN(C)Cc3ccccc3)N3CCOCC3)ccc2c1Cl (centres undefined)
inhibition [1]: 2.5% | inhibition [2]: 47.3% | inhibition [3]: 49.5%

CN(C)CCC(c1cc2ccccc2s1)N1CCOCC1 (centres undefined)
IC50 [4]: 1460 nM | IC50 [5]: 449 nM | inhibition [1]: 66.8%

C1=C(Cc2ccccc2)CCN(CCC(c2csc3ccccc23)N2CCNCC2)C1 (centres undefined)
IC50 [4]: 635 nM | inhibition [1]: 83.9% | inhibition [2]: 73.9%

Cc1ccc(C(CCN(C)C)N2CCOCC2)cc1 (centres undefined)
inhibition [1]: 25.8% | inhibition [2]: 39.2% | inhibition [3]: 40.4%

CN(CCC(c1ccc(F)cc1F)N1CCOCC1)Cc1ccccc1 (centres undefined)
inhibition [1]: 46.2% | inhibition [2]: 24.1% | inhibition [3]: 5.3%

CN(CCC(c1cc2ccccc2s1)N1CCOCC1)Cc1ccccc1 (centres undefined)
inhibition [1]: 41.9% | inhibition [2]: 30.3% | inhibition [3]: 37.8%

Clc1ccc(C(CCN2CCOCC2)N2CCCC2)cc1Cl (centres undefined)
inhibition in vivo at 10 mg/kg (Rattus norvegicus [7]): 17% | IC50 [4]: 68.9 nM | IC50 [5]: 389 nM | inhibition in vivo at 20 mg/kg (Rattus norvegicus [8]): 34% | inhibition (Rattus norvegicus [9]): Dose-dependent effect | IC50 [6]: 238 nM | inhibition in vivo at 5 mg/kg (Rattus norvegicus [10]): 12% | Activity (Rattus norvegicus [11]): Non-toxic

Clc1ccc(C(CCN2CC=C(Cc3ccccc3)CC2)N2CCCC2)cc1Cl (centres undefined)
IC50 [4]: 426 nM | inhibition [2]: 79.1% | IC50 [6]: 291 nM

CN(C)CCC(c1csc2ccccc12)N1CCCC1 (centres undefined)
IC50 [4]: 250 nM | IC50 [5]: 425 nM | IC50 [6]: 986 nM

CN(C)CCC(c1ccc(C(F)(F)F)cc1)N1CCOCC1 (centres undefined)
inhibition [1]: 8.5% | inhibition [2]: 46.2% | inhibition [3]: 83.2%

CN(C)CCC(c1ccc(Cl)c(Cl)c1)N1CCCCC1 (centres undefined)
IC50 [4]: 634 nM | IC50 [5]: 546 nM | IC50 [6]: 602 nM

CN(C)CCC(c1ccc(F)cc1)N1CCOCC1 (centres undefined)
inhibition [1]: 6.4% | inhibition [2]: 50.7% | inhibition [3]: 74.2%

CCOC(=O)C1CCCN(C(CCN2CCOCC2)c2ccc(Cl)c(Cl)c2)C1 (centres undefined)
inhibition [1]: 36.6% | inhibition [2]: 34.9% | inhibition [3]: 19%

CN(C)CCC(c1cc2ccccc2s1)N1CCCC1 (centres undefined)
IC50 [4]: 495 nM | IC50 [5]: 401 nM | IC50 [6]: 863 nM

Clc1ccc(C(CCN2CCCCC2)N2CCOCC2)cc1Cl (centres undefined)
inhibition [1]: 68.1% | inhibition [2]: 59.9% | inhibition [3]: 74%

CN(C)CCC(c1ccc(Cl)c(Cl)c1)N1CCCC1 (centres undefined)
inhibition in vivo at 10 mg/kg (Rattus norvegicus [7]): 25% | IC50 [4]: 206 nM | IC50 [5]: 501 nM | inhibition in vivo at 20 mg/kg (Rattus norvegicus [8]): 36% | inhibition (Rattus norvegicus [9]): Dose-dependent effect | IC50 [6]: 357 nM | inhibition in vivo at 5 mg/kg (Rattus norvegicus [10]): 18% | Activity (Rattus norvegicus [11]): Non-toxic

Clc1ccc(C(CCN2CCOCC2)N2CCOCC2)cc1Cl (centres undefined)
inhibition [1]: 54.4% | inhibition [2]: 73.8% | inhibition [3]: 4.9%

C1=C(Cc2ccccc2)CCN(CCC(c2csc3ccccc23)N2CCCC2)C1 (centres undefined)
IC50 [4]: 157 nM | IC50 [5]: 621 nM | IC50 [6]: 325 nM

COc1ccc2cc(C(CCN3CC=C(Cc4ccccc4)CC3)N3CCCC3)ccc2c1Cl (centres undefined)
inhibition [1]: 79.5% | inhibition [2]: 79.9% | inhibition [3]: 73.5%

CCN(CC)CCC(c1ccc(Cl)c(Cl)c1)N1CCCC1 (centres undefined)
IC50 [4]: 136 nM | inhibition [2]: 76.5% | IC50 [6]: 363 nM

CN(C)CCC(c1ccc(F)cc1)N1CCCC1 (centres undefined)
inhibition [1]: 46.6% | inhibition [2]: 70.2% | inhibition [3]: 68.9%

CNCCC(c1ccc(F)cc1F)N1CCOCC1 (centres undefined)
IC50 [4]: 328 nM | inhibition [1]: 42% | inhibition [2]: 86.1%

CN(C)CCC(c1ccc(F)cc1F)N1CCOCC1 (centres undefined)
inhibition [1]: 50.7% | inhibition [2]: 55.6% | inhibition [3]: 19.4%

COc1ccc(C(CN(C)C)C2(O)CCCCC2)cc1 (centres undefined) [VENLAFAXINE]
inhibition in vivo at 30 mg/kg (Rattus norvegicus [12]): 14% | Activity (Rattus norvegicus [13]): Toxic

COc1ccc2cc(C(CCN(C)C)N3CCCC3)ccc2c1Cl (centres undefined)
IC50 [4]: 374 nM | IC50 [5]: 338 nM | IC50 [6]: 8190 nM

CN(C)CCC(c1ccc(C(F)(F)F)cc1)N1CCCC1 (centres undefined)
inhibition [1]: 37.1% | inhibition [2]: 57.6% | inhibition [3]: 77.4%

CN(CCC(c1ccc(Cl)c(Cl)c1)N1CCOCC1)Cc1ccccc1 (centres undefined)
inhibition [1]: 3.4% | inhibition [2]: 35.6% | inhibition [3]: 50.6%

CC1CCCN(C(CCN2CCOCC2)c2ccc(Cl)c(Cl)c2)C1 (centres undefined)
inhibition [1]: 54.3% | inhibition [2]: 30.5% | inhibition [3]: 35.3%

CN(C)CCC(c1ccc(Cl)cc1)N1CCOCC1 (centres undefined)
inhibition [1]: 35.7% | inhibition [2]: 58.5% | inhibition [3]: 52.5%

C1=C(Cc2ccccc2)CCN(CCC(c2csc3ccccc23)N2CCCCC2)C1 (centres undefined)
IC50 [5]: 905 nM | inhibition [1]: 77.4% | inhibition [3]: 52.7%

COc1ccc(C(CCN(C)C)N2CCOCC2)cc1 (centres undefined)
inhibition [1]: 22.9% | inhibition [2]: 25.9% | inhibition [3]: 29.3%
